Bioassay records from PubChem BioAssay.
TMEM16A inh: blocks the mouse calcium-activated chloride channel TMEM16A. Q8BHY3. HEK293 TMEM16A/YFP iodide influx fluorescence, ionomycin. normalized B-score (activity score, 25-100; higher = stronger inhibition) at 10 µM. 310,000 tested, 1.2% active. AID 588511;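 active = ratio plate-corrected score three or more library SD toward inhibition, starting fluorescence score within five deviations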;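 note: score derived from kinetic fluorescence span divided by baseline fluorescence per well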
Apaf1 inhib: inhibitors of human Apaf-1 apoptosome; O14727; AID 489030; reconstituted apoptosome caspase-3 activity, DEVD-Rh110 fluorescence; 330,000 tested, 0.71% active; inhibition, % at 20 µM; active = inhibition of at least 40% at 20 µM;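 note: plate controls were DMSO wells for no effect and DEVD-CHO caspase inhibitor wells for full effect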
Target sequence (O14727 whole entry, looked up): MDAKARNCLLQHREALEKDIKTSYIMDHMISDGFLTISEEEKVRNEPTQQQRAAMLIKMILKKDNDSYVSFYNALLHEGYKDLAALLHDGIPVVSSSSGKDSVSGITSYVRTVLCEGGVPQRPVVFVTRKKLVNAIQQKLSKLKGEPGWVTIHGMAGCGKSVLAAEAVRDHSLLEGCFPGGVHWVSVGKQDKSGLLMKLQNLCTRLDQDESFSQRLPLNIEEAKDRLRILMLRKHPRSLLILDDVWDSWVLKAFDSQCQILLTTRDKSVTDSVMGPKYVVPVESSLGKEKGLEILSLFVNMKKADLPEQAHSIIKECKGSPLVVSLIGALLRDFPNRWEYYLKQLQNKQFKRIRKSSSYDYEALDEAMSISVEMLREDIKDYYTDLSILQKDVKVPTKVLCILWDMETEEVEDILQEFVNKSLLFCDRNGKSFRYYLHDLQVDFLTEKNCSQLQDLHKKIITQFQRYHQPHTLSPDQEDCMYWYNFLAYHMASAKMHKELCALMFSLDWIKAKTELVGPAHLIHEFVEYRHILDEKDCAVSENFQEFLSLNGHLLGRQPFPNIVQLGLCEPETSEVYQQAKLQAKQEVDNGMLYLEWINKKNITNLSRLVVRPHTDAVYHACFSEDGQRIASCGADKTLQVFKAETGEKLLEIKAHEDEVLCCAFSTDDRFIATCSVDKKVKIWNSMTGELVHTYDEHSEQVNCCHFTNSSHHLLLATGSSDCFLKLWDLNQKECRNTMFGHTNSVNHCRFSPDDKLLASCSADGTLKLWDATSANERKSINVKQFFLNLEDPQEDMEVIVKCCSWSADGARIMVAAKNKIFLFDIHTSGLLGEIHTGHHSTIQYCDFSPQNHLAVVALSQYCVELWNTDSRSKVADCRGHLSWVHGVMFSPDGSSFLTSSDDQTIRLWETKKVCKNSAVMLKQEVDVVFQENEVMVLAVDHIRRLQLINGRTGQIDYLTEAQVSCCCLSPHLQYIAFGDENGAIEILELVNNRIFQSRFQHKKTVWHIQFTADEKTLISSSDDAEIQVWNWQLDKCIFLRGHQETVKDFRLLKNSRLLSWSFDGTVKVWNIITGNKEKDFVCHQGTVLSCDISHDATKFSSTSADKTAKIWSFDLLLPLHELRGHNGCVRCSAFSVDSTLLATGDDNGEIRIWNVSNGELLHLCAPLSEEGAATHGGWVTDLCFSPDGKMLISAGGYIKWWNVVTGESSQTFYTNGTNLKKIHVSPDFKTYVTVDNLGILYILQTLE
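detection = Rh110 fluorescence intensity | test system = biochemical Apaf-1 apoptosome reconstitution | also added = cytochrome c and DEVD-Rh110 substrate | schedule = 30 min plus 50 min, RT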
ANO1 activ: activates or potentiates the mouse TMEM16A chloride channel; HEK293 TMEM16A/YFP-H148Q/I152L, iodide quench fluorescence; active compounds read low; B-score at 10 µM; 340,000 tested, 0.3% active; AID 623877;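 active = fluorescence-ratio B-score plate-corrected deviation score at least 3 library SD below zero, with starting fluorescence score within 5 deviations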;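 note: channel opened by trigger with iodide after compound preincubation; score built on the fluorescence ratio of max minus min over baseline; more negative score means more quench and so TMEM16A activation or potentiation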
DNA FID counter: fluorescent intercalator displacement, NS3 helicase counter-screen | DNA fluorescent intercalator displacement, fluorescence | inhibition, % at 7.9 µM | 290,000 tested, 0.17% active | AID 1845; in the data active = inhibition above about 37%;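 note: 0% = vehicle and 100% = reference compound; higher means more ethidium bromide displaced from hairpin DNA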
UBC13 polyUb: blocks human UBC13 polyubiquitin chain formation. inhibition, % at 20 µM. 330,000 tested, 0.47% active. TR-FRET. AID 485273; in the data active = inhibition above about 45%, passing the limit was not always enough
TMEM16A reconf: re-confirmation of mouse TMEM16A chloride channel inhibitors; inhibition, % at 10 µM; HEK293 TMEM16A/YFP-H148Q, iodide quench fluorescence; ionomycin added to raise cell calcium; shares compounds with TMEM16A inh; 2,300 tested, 39% active;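 active = mean duplicate percent inhibition, scaled so buffer wells are 0 and the reference blocker 100, over three buffer SD above buffer mean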
TMEM16A Ca cntr: alters calcium mobilization in TMEM16A HEK293 cells, counter-screen; TMEM16A/YFP HEK293, Fluo4 calcium mobilization; calcium response (% of ionomycin), % at 10 µM; 2,300 tested, 2% active; shares compounds with TMEM16A inh; AID 652231;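 active = duplicate-averaged calcium signal over 20% of the ionomycin maximum, relative to buffer baseline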;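 note: each well's signal is peak minus trough fluorescence divided by its pre-addition baseline; 0% = buffer wells and 100% = ionomycin wells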
YFP-HEK293 quench: counter-screen for TMEM16A inhibitors: effect in parental YFP-HEK293 cells; shares compounds with TMEM16A inh; iodide YFP quench, ionomycin; YFP ratio F(max-min)/F0 at 10 µM; 2,300 tested, under 10 active; AID 652233;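 active = yellow fluorescent protein signal ratio exceeding the buffer control mean by over 5 SD of those controls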;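 note: ratio is mean of duplicate wells from kinetic YFP trace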
ClC-1 inh: selectivity of TMEM16A inhibitors: inhibition of rat ClC-1 chloride channel. ratio percent, % at 10 µM. 2,300 tested, under 10 active. shares compounds with TMEM16A inh. CHO ClC-1-YFP, iodide influx fluorescence quench; iodide control reads 0, buffer control 100;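 active = duplicate-mean ratio percent above the mean of iodide-only control wells, which defines zero, plus 5 of their SD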;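 note: higher percent means stronger block of ClC-1 iodide influx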
* hit, by the source's call; i = inactive; . = not tested or not shown. Only some compounds are listed: those with a hit (about 2.4% of all), similar ones and a draw of the others.

SMILES	TMEM16A inh	Apaf1 inhib	ANO1 activ	DNA FID counter	UBC13 polyUb	TMEM16A reconf	TMEM16A Ca cntr	YFP-HEK293 quench	ClC-1 inh
CCCCCCNC(=O)CC(c1ccccc1)c1cc(Br)ccc1O (stereo not drawn)	100*	23.7	i	-18.6	-1.7	47.0%*	i	-0.88	-22.0
CCN(CC)S(=O)(=O)c1ccc(Cl)c(NC(=O)COC(=O)c2ccc(O)cc2)c1	25*	0.6	i	-19.9	3.6	45.0%*	i	-0.911	-8.5
O=C(Nc1ccc(Cl)cc1)c1cccs1	25*	5.4	i	3.2	7.5	i	i	-1.1	-15.0
CN1CCN(C(=O)NC2CCCN2S(=O)(=O)c2ccc(Cl)cc2)CC1 (stereo not drawn)	i	-3.0	i	8.3	-4.1	i	i	-1.04	-1.5
CC1CN(C(=O)C2(C)CC2(Cl)Cl)CC(C)O1 (stereo not drawn)	i	13.3	i	-6.8	-9.7	.	.	.	.
CCCCNC(NCCCC)=C(S(=O)(=O)CC)S(=O)(=O)CC	25*	-12.2	i	14.5	7.9	i	i	-1.05	-3.5
CCOC(=O)C1=C(C)N=c2s/c(=C/c3ccc(OCC(=O)O)cc3)c(=O)n2C1c1ccc(F)cc1 (stereo not drawn)	i	20.4	i	28.4	-32.1	i	29.5%*	-0.864	-16.5
O=C(CN1CCCCCC1)Nc1ccccc1Oc1ccccc1	i	5.8	i	-6.2	-1.7	.	.	.	.
CC1(C)C(CO)=CC(=O)C2=C1SCC(=O)N2	100*	-0.4	i	1.1	-17.5	i	i	-1.08	1.5
CS(=O)(=O)N1CCC(C(=O)Nc2cc(Cl)c(Cl)cc2Cl)CC1	i	8.0	i	-6.9	-9.3	.	.	.	.
O=C(/C=C/c1cccc(O)c1)c1ccc(N2CCOCC2)cc1	i	-22.0	i	-14.6	4.0	.	.	.	.
CCS(=O)(=O)c1ccc(O)c(NC(=O)c2cc(OC)c(OC)c(OC)c2)c1	i	-18.6	i	-9.1	-2.9	i	i	-1.05	-5.5
COc1ccc(C)cc1NC(=O)CSc1nnc(-c2ccc(Br)cc2)o1	100*	18.5	i	-7.3	0.8	i	i	-0.916	-24.5
CCOC(=O)C1=C(O)C(=O)NC(c2ccccc2)=C(OC2CCCCC2)C1	i	15.1	i	-9.1	-6.2	.	.	.	.
CCC(Sc1ccc2nnc(-c3ccc(OC)c(OC)c3)n2n1)C(=O)O (stereo not drawn)	100*	8.3	i	-25.6	-6.8	i	i	-0.787	-6.0
CCOc1ccc(-c2nnn(CC(=O)c3ccc4c(c3)OCCO4)n2)cc1OCC	25*	0.9	i	-13.7	10.4	18.5%*	i	-1.02	-9.5
O=C(Nc1ccc(F)cc1)c1ccc(CN2CCc3ccccc3C2)cc1	i	-6.0	i	2.8	8.4	.	.	.	.
Cc1cccc(OCCC(=O)Nc2ccc(C)c(S(=O)(=O)N3CCCCC3)c2)c1	25*	.	i	-21.8	.	34.0%*	i	-1.12	-13.0
CCNC(=S)NNC(=O)c1cc(-c2ccccc2C)nc2ccccc12	i	-12.6	i	-9.2	-4.2	.	.	.	.
O=C(Nc1nc(-c2ccccc2)cs1)c1ccc(=O)[nH]c1	25*	4.2	i	-7.0	-8.4	26.5%*	i	-0.841	-7.5
C#CCOCCOCCOCCNc1nc(N2CCN(C(=O)[C@H](CC(N)=O)n3cc(C(N)[C@@H](C)CC)nn3)CC2)nc(N2CCN(C(=O)[C@H](CCCCN)n3cc([C@@H](N)CC(N)=O)nn3)CC2)n1 (stereo partly drawn)	.	5.5	i	.	14.7	.	.	.	.
O=C(Nc1ccc(Cl)cc1)NC1CCCCC1Cc1ccco1 (stereo not drawn)	100*	7.3	i	-2.5	5.6	42.5%*	i	-1.3	-12.0
CN1CCN(/N=C/c2ccc(N(c3ccccc3)c3ccccc3)cc2)CC1	100*	22.0	i	2.7	20.2	31.5%*	i	-0.932	-3.0
CCN(CC)S(=O)(=O)c1cc(NS(=O)(=O)c2cccc(Cl)c2)ccc1C	25*	3.4	i	-18.9	-5.8	28.0%*	i	-1.03	-10.5
O=C1CCCc2cc3c(cc21)CC1(C3)Cc2cc3c(cc2C1)C(=O)CCC3	25*	26.5	i	-17.6	-0.3	20.0%*	i	-1.25	-10.5
SMILES	TMEM16A inh	Apaf1 inhib	ANO1 activ	DNA FID counter	UBC13 polyUb	TMEM16A reconf	TMEM16A Ca cntr	YFP-HEK293 quench	ClC-1 inh
Cn1c2ccccc2c2ccc3c(c21)C(=O)C=CC3=O	.	.	i	.	.	.	.	.	.
Cc1ccccc1-n1nc2c(c1NC(=O)c1cc3ccccc3oc1=O)CS(=O)(=O)C2	25*	4.4	.	-1.3	3.8	i	i	-1.31	-8.5
COc1cc(CNC(C)(C)CO)cc(Br)c1OCc1ccccc1	i	-0.8	i	18.6	8.1	.	.	.	.
CC(=O)Nc1ccc(NC(=O)c2ccc(CN3CCc4ccccc4C3)cc2)cc1	i	13.7	i	-5.6	-5.6	.	.	.	.
S=C(NCC1CCCO1)N1CCN(c2ccccc2)CC1 (stereo not drawn)	i	-12.1	i	-1.7	0.7	.	.	.	.
C=CCc1cc(C)ccc1OCC(O)CN1CCN(c2ccccc2)CC1 (stereo not drawn)	i	14.8	i	14.5	12.5	.	.	.	.
Cc1ccc(S(=O)(=O)Nc2ccc3nc(C)sc3c2)cc1	25*	-3.6	i	-7.3	4.0	i	i	-1.17	-7.5
COc1ccc(COCC(O)CN2CCN(S(=O)(=O)c3ccc(C(C)C)cc3)CC2)cc1 (stereo not drawn)	.	11.3	i	.	9.1	.	.	.	.
C[C@H](CO)N1C[C@H](C)[C@@H](CN(C)C(=O)NC2CCCCC2)Oc2c(NS(=O)(=O)c3cn(C)cn3)cccc2C1=O	.	0.6	i	.	2.9	.	.	.	.
CCOc1cc(-c2ccc(N)c(OCC)c2)ccc1N	i	5.2	i	-1.3	-13.8	i	i	-0.707	4.0
C=CCN(CC=C)c1cnn(-c2nc3ccccc3[nH]2)c(=O)c1Cl	i	-14.1	i	-8.1	10.2	.	.	.	.
Cc1noc(C)c1COc1cccc(C(=O)OCCOc2ccc(F)cc2)c1	100*	18.5	i	-4.2	16.5	i	i	-1.04	-11.5
CCOC(=O)c1ccc(N/C=C/C(=O)c2ccccc2)cc1	i	14.3	i	-10.1	3.5	.	.	.	.
